Measured values: ChEMBL document CHEMBL4002592, “Piperlongumine derived cyclic sulfonamides (sultams): Synthesis and in vitro exploration for therapeutic potential against HeLa cancer cell lines” (2017)
Where a name gives a salt, the structure may show the parent alone.

Experiments:
Format in all cases: functional
[1] = tested on: HeLa; experiment: Cytotoxicity against human HeLa cells assessed as cell growth at 10^-4 M after 48 hrs by SRB assay relative to control; details: read-out: Activity
In short: (§1)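 HeLa (NCI source) kept in RPMI 1640 with 10% FBS and 2 mM L-glutamine, 37°C, 5% CO2. Cells seeded at 5,000/well, incubated overnight, then exposed 48 h to drug at final 10^-4 to 10^-7 M from 10^-2 M DMSO stock. Fixed with 10% TCA, stained with 0.4% SRB for 20 min, dye dissolved in 10 mM Tris, OD 540 nm. % growth = 100×(T–T₀)/(C–T₀). Mean of three experiments.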

[2] = tested on: HeLa; experiment: Cytotoxicity against human HeLa cells assessed as growth inhibition after 48 hrs by SRB assay
In short: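 HeLa in RPMI 1640/10% FBS/2 mM glutamine, seeded at 5,000 cells/well overnight, then treated 48 h at final 10^-4 to 10^-7 M (DMSO stock 10^-2 M). Read by SRB: TCA fixation, 0.4% SRB stain, Tris solubilisation, OD 540 nm. Growth corrected for time-zero OD. Mean % growth plotted against molar concentration; GI50 taken as the concentration giving 50% growth inhibition.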

[3] = tested on: HeLa; experiment: Cytotoxicity against human HeLa cells assessed as cell growth at 10^-5 M after 48 hrs by SRB assay relative to control; details: read-out: Activity; in short: as §1
[4] = tested on: HeLa; experiment: Cytotoxicity against human HeLa cells assessed as cell growth at 10^-7 M after 48 hrs by SRB assay relative to control; details: read-out: Activity; in short: as §1
[5] = tested on: HeLa; experiment: Cytotoxicity against human HeLa cells assessed as cell growth at 10^-6 M after 48 hrs by SRB assay relative to control; details: read-out: Activity; in short: as §1

| SMILES | growth at 100 µM [1] [%] | GI50 [2] [µM] | growth inhibition (GI) [2] | growth at 10 µM [3] [%] | growth at 0.1 µM [4] [%] | growth at 1 µM [5] [%] |
| --- | --- | --- | --- | --- | --- | --- |
| O=C(/C=C/c1c[nH]c2ccc(F)cc12)N1CCC=CS1(=O)=O | -48 | 18.8 | Dose-dependent effect | 25.3 | 90.4 | 87.6 |
| O=C(/C=C/c1ccoc1)N1CCC=CS1(=O)=O | -78.1 | 20.3 | Dose-dependent effect | 57.7 | 92 | 80.2 |
| O=C(/C=C/c1cccc(F)c1)N1CCC=CS1(=O)=O | -69 | < 0.1 | Dose-dependent effect | -39.2 | 96.8 | 42.4 |
| O=C(/C=C/c1ccccc1F)N1CCC=CS1(=O)=O | -75.3 | 13.7 | Dose-dependent effect | 52.4 | 78.5 | 62.3 |
| COc1cc(/C=C/C(=O)N2CCC=CS2(=O)=O)cc(OC)c1 | -78.4 | < 0.1 | Dose-dependent effect | -60.1 | 82.5 | 32.5 |
| O=C(/C=C/c1ccc(Cl)cc1)N1CCC=CS1(=O)=O | -30.5 | 26.4 | Dose-dependent effect | 53.5 | 90.7 | 80.2 |
| O=C(/C=C/c1cccc(-c2ccccc2)c1)N1CCC=CS1(=O)=O | -63 | 19.8 | Dose-dependent effect | 32.9 | 97.6 | 86.5 |
| COc1cccc2c1C(=O)c1c(O)c3c(c(O)c1C2=O)C[C@@](O)(C(=O)CO)C[C@@H]3O[C@H]1C[C@H](N)[C@H](O)[C@H](C)O1 [DOXORUBICIN HYDROCHLORIDE] | -84.6 | < 0.1 | – | -84.1 | -76.8 | -82.9 |
| COc1cccc(/C=C/C(=O)N2CCC=CS2(=O)=O)c1 | -79.7 | 23.7 | Dose-dependent effect | 68.7 | 90.8 | 92.2 |
| O=C(/C=C/c1cccs1)N1CCC=CS1(=O)=O | -75.3 | 18.8 | Dose-dependent effect | 53.4 | 92.1 | 74.2 |
| O=C(/C=C/c1cccc(C(F)(F)F)c1)N1CCC=CS1(=O)=O | -64.8 | 19.6 | Dose-dependent effect | 34.9 | 95.5 | 86.3 |
| Cc1cccc(/C=C/C(=O)N2CCC=CS2(=O)=O)c1 | -67.1 | 20.7 | Dose-dependent effect | 35 | 99.9 | 89.5 |
| Cc1ccc(C(=O)N2CCC=CS2(=O)=O)cc1[N+](=O)[O-] | -11.2 | 39.2 | Dose-dependent effect | 67.6 | 97.1 | 93.7 |
| O=C(/C=C/c1c(Cl)nc2ccccn12)N1CCC=CS1(=O)=O | -78.5 | 8.2 | Dose-dependent effect | 20.6 | 87 | 59 |
| COc1cc(/C=C/C(=O)N2CCC=CS2(=O)=O)cc(OC)c1OC | -80.6 | 14.3 | Dose-dependent effect | 46.8 | 79.8 | 71.4 |
| O=C(/C=C/c1ccc([N+](=O)[O-])cc1)N1CCC=CS1(=O)=O | -71.6 | 24.4 | Dose-dependent effect | 59 | 100 | 90.4 |
| Cc1ccc(/C=C/C(=O)N2CCC=CS2(=O)=O)cc1 | -33.5 | 18.6 | Dose-dependent effect | 26.3 | 86.8 | 81.4 |
| COc1ccccc1/C=C/C(=O)N1CCC=CS1(=O)=O | -80.1 | 0.1 | Dose-dependent effect | 14.6 | 76.7 | 35 |
| COc1ccc(/C=C/C(=O)N2CCC=CS2(=O)=O)cc1 | -55.3 | 24.4 | Dose-dependent effect | 68.1 | 84.7 | 83.8 |
| O=C(c1cccc(Cl)c1)N1CCC=CS1(=O)=O | 10.8 | 45.4 | Dose-dependent effect | 55.4 | 100 | 86.7 |
